Data set [1] deals with Mycolicibacterium smegmatis. Nature of the data set: Antimycobacterial activity against Mycobacterium smegmatis ATCC 14468 after 3 days by MTT assay. Type of data set: functional. The conditions noted are these: ATCC 14468, 72 h. In general terms: Tetrazolium assays rely on reduction of a dye to a coloured formazan, in cell work by metabolically active cells.
The test system of data set [2] is Mycolicibacterium smegmatis. Description: Antimycobacterial activity against Mycobacterium smegmatis mc2155 after 3 days by MTT assay. It is filed as functional. The conditions noted are these: mc2155, 72 h. Summed up:
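Broth microdilution MIC. Inoculum grown on Columbia blood agar with 7% defibrinated horse blood, suspended in 0.9% NaCl to 5 × 10^5 cells/mL. Sterile, growth and isoniazid controls were included. Incubated 3 days at 37 °C; methanolic MTT added, dark violet indicating growth. Tests repeated three times.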

Data set [3] has as its system Mycolicibacterium fortuitum. Nature of the data set: Antimycobacterial activity against Mycobacterium fortuitum ATCC 6841 after 3 days by MTT assay. The conditions noted are these: ATCC 6841, 72 h. Type of data set: functional.
The subject of data set [4] is Mycolicibacterium phlei. Nature of the data set: Antimycobacterial activity against Mycobacterium phlei ATCC 11758 after 3 days by MTT assay. Type of data set: functional. The conditions noted are these: ATCC 11758, 72 h.
Data set [5] is described as follows: Cytotoxicity against human MRC5 cells assessed as cell viability at 100 uM after 72 hrs by XTT assay. Type of data set: cell-based. To be noted: read-out: Activity. Summed up:
(§1)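 MRC-5 cells seeded at 5 × 10^4 cells/well and grown 24 h in MEM. Compounds came from fresh ethanol stocks; solvent control was 0.1% ethanol. 72 h exposure at 37 °C, 5% CO2. XTT plus electron-coupling reagent (50:1) added for 4 h. Viability expressed as % of solvent control, triplicate on at least two plates (n = 6), mean ± SEM.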

The nature of data set [6]: Cytotoxicity against human MRC5 cells assessed as cell viability at 30 uM after 72 hrs by XTT assay. To be noted: read-out: Activity. It is filed as cell-based. Summed up: as §1
Data set [7] can be described thus: Cytotoxicity against human MRC5 cells assessed as cell viability at 0.12 uM after 72 hrs by XTT proliferation assay. Type of data set: cell-based. To be noted: read-out: Activity.

Molecules are shown by their SMILES. In brackets after ≈: the same amount, converted by molar mass.

As to `CCCCCCCC/C=C/c1cc(=O)c2ccccc2n1CCCCC`, the MIC (as a rule, the smallest concentration in the dilution series that meets the test's criterion for growth inhibition) in data set [1] was determined as 2 µg/mL (≈ 5.66 µM); in data set [2] it was 1 µg/mL (≈ 2.83 µM); in data set [3] it was 4 µg/mL (≈ 11.3 µM); in data set [4], 4 µg/mL (≈ 11.3 µM). In data set [5], the viability at 72 h, 100 µM stood at 0.46%. Besides, the viability at 72 h, 30 µM in data set [6] was determined as 61.7%.
`O=C(O)c1cn(C2CC2)c2cc(N3CCNCC3)c(F)cc2c1=O` [CIPROFLOXACIN] yielded an MIC in data set [1] of 0.125 µg/mL (≈ 0.377 µM).
Turning to `CC[C@@H](CO)NCCN[C@@H](CC)CO` [ETHAMBUTOL], the MIC in data set [1] came out at 2 µg/mL (≈ 9.79 µM); in data set [2] it was 4 µg/mL (≈ 19.6 µM); in data set [3] it was 16 µg/mL (≈ 78.3 µM); in data set [4], 4 µg/mL (≈ 19.6 µM).
Turning to `C#CCn1c(/C=C/CCCCCCC)cc(=O)c2ccccc21`, the MIC came to 2 µg/mL (≈ 6.51 µM) in data set [1], 2 µg/mL (≈ 6.51 µM) in data set [2], 32 µg/mL (≈ 104 µM) in data set [3] and 4 µg/mL (≈ 13 µM) in data set [4]. The viability at 72 h, 100 µM in data set [5] was 63.9%. Further, the viability at 72 h, 30 µM in data set [6] is 71.1%.
`CCCCCCC/C=C/c1cc(=O)c2ccccc2n1CC` came in with an MIC in data set [1] of 8 µg/mL (≈ 26.9 µM). Moreover, in data set [5], the viability at 72 h, 100 µM stood at 52.6%. In data set [6], the viability at 72 h, 30 µM was 96.6%.
For the compound `C=CCn1c(/C=C/CCCCCCCCCCC)cc(=O)c2ccccc21`, in data set [1], 4 µg/mL (≈ 10.9 µM) was the least that counted as inhibitory (MIC). For the same compound, the viability at 72 h, 100 µM in data set [5] was found to be 1.06%. Moreover, the viability at 72 h, 30 µM in data set [6] stood at 17.9%.
Take `CC[C@]1(O)C[C@@H]2CN(CCc3c([nH]c4ccccc34)[C@@](C(=O)OC)(c3cc4c(cc3OC)N(C)[C@H]3[C@@](O)(C(=O)OC)[C@H](OC(C)=O)[C@]5(CC)C=CCN6CC[C@]43[C@@H]65)C2)C1` [VINBLASTINE]: the viability at 72 h, 0.12 µM in data set [7] was 60.1%.
Consider `C#CCn1c(/C=C/CCCCCCCCCC)cc(=O)c2ccccc21`, for which inhibition of growth in data set [1] (MIC) required 64 µg/mL (≈ 183 µM). The viability at 72 h, 100 µM in data set [5] was 0.64%. For the same compound, the viability at 72 h, 30 µM in data set [6] amounted to 40.7%.
The corresponding values for `C#CCn1c(/C=C/CCCCCCCC)cc(=O)c2ccccc21` are 16 µg/mL (≈ 49.8 µM), 0.4% and 43.6%.
Taken in the same sequence, the figures for `CCCCCCCCCC/C=C/c1cc(=O)c2ccccc2n1CCCCC` were 8 µg/mL (≈ 21 µM), 0.25% and 31.6%.
The corresponding values for `C=CCn1c(/C=C/CCCCCCC)cc(=O)c2ccccc21` are 8 µg/mL (≈ 25.9 µM), 0.53% and 10.1%.
`CCCCCCC/C=C/c1cc(=O)c2ccccc2n1CCC` had an MIC in data set [1] of 4 µg/mL (≈ 12.8 µM). For the same compound, in data set [5], the viability at 72 h, 100 µM was 7.4%. Further, in data set [6], the viability at 72 h, 30 µM is 32.9%.
The compound `CCCCCCCC/C=C/c1cc(=O)c2ccccc2n1CC` registered an MIC in data set [1] of 4 µg/mL (≈ 12.8 µM). The viability at 72 h, 100 µM in data set [5] came out at 0.53%. The viability at 72 h, 30 µM in data set [6] worked out at 39.2%.
In data set [1], `CCCCCCCCC/C=C/c1cc(=O)c2ccccc2n1CCCCC` came in with an MIC of 4 µg/mL (≈ 10.9 µM). In addition, the viability at 72 h, 100 µM in data set [5] is 0.38%. In addition, the viability at 72 h, 30 µM in data set [6] amounted to 41.6%.
Regarding `NNC(=O)c1ccncc1` [ISONIAZID], the MIC in data set [1] was 4 µg/mL (≈ 29.2 µM); in data set [2], 4 µg/mL (≈ 29.2 µM); in data set [3], 1 µg/mL (≈ 7.29 µM); in data set [4], 16 µg/mL (≈ 117 µM).
Regarding `C=CCn1c(/C=C/CCCCCCCCCCCC)cc(=O)c2ccccc21`, in data set [1], the MIC worked out at 16 µg/mL (≈ 42.2 µM). Moreover, the viability at 72 h, 100 µM in data set [5] is 0.7%. For the same compound, the viability at 72 h, 30 µM in data set [6] turned out to be 98.2%.
For the compound `C#CCn1c(/C=C/CCCCCCCCC)cc(=O)c2ccccc21`, in data set [1], the MIC was 4 µg/mL (≈ 11.9 µM). Further, the viability at 72 h, 100 µM in data set [5] worked out at 26.3%. The viability at 72 h, 30 µM in data set [6] worked out at 92.3%.
Taken in the same sequence, the figures for `CCCCCCCCCCCC/C=C/c1cc(=O)c2ccccc2n1CCC` were 16 µg/mL (≈ 41.9 µM), 0.72% and 42.6%.
The corresponding values for `CCCCCCCCCCCC/C=C/c1cc(=O)c2ccccc2n1CCCC` are 128 µg/mL (≈ 324 µM), 0.51% and 10.9%.
Taken in the same sequence, the figures for `CCCCCCCCCC/C=C/c1cc(=O)c2ccccc2n1CCCC` were 4 µg/mL (≈ 10.9 µM), 0.45% and 42.4%.
Take `C=CCn1c(/C=C/CCCCCCCC)cc(=O)c2ccccc21`: the MIC in data set [1] stood at 2 µg/mL (≈ 6.18 µM); in data set [2], 1 µg/mL (≈ 3.09 µM); in data set [3] it was 4 µg/mL (≈ 12.4 µM); in data set [4], 2 µg/mL (≈ 6.18 µM). Besides, in data set [5], the viability at 72 h, 100 µM was determined as 0.63%. For the same compound, the viability at 72 h, 30 µM in data set [6] amounted to 33%.
Take `C#CCn1c(/C=C/CCCCCCCCCCCC)cc(=O)c2ccccc21`: in data set [1], the MIC amounted to 128 µg/mL (≈ 339 µM). Moreover, the viability at 72 h, 100 µM in data set [5] was determined as 10%. The viability at 72 h, 30 µM in data set [6] amounted to 100%.
The corresponding values for `CCCCCCCCCCC/C=C/c1cc(=O)c2ccccc2n1CCCCC` are 128 µg/mL (≈ 324 µM), 0.25% and 11.7%.
Regarding `CCCCCCCC/C=C/c1cc(=O)c2ccccc2n1CCC`, the MIC in data set [1], in data set [2], in data set [3] and in data set [4] was 2 µg/mL (≈ 6.14 µM) throughout. In addition, the viability at 72 h, 100 µM in data set [5] was found to be 0.5%. The viability at 72 h, 30 µM in data set [6] is 56.1%.

Values taken from ChEMBL document CHEMBL1781899, “Synthesis of N-substituted 2-[(1E)-alkenyl]-4-(1H)-quinolone derivatives as antimycobacterial agents against non-tubercular mycobacteria” (Eur J Med Chem, 2011).
